Active and inactive are the calls of the source. The calls are words filed in the database; no cut-off is given here.
Tests used:
[1] = test system: WI-38; assay: Cytotoxicity against human WI38 cells assessed as cell viability after 48 hrs by MTT assay; assay type: cell-based; details: WI-38, 48 h
How it was run: (§1)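 Growth conditions: RPMI 1640 for HL60, CRL1579, NIH:OVCAR-3, SK-BR-3, DU145 and PANC-1; D-MEM for A549; MEM for WI-38; all with 10% FBS and antibiotics, 37 °C, 5% CO2. Seeded at 3 × 10^3 cells/well (OVCAR-3 1 × 10^4), then treated 48 h with 10^-4 to 10^-6 M. MTT for 3 h, formazan dissolved in 0.04 M HCl/2-propanol, A570/630. IC50 (50% growth inhibition) from triplicates.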

[2] = test system: SK-BR-3; assay: Cytotoxicity in human SK-BR-3 cells assessed as cell viability after 48 hrs by MTT assay; assay type: functional, cell-based; details: SK-BR-3, 48 h; how it was run: as §1
[3] = Cytotoxicity in human CRL1579 cells assessed as cell viability after 48 hrs by MTT assay; assay type: functional, cell-based; how it was run: as §1
[4] = test system: A549; assay: Induction of apoptosis in human A549 cells assessed as viable cells at 30 uM after 24 hrs by AnnexinV/propidium iodide staining (Rvb =91.2%); assay type: functional; details: A549, 24 h, read-out: Activity
[5] = test system: A549; assay: Induction of mitochondrial signal transduction pathway-mediated apoptosis in human A549 cells assessed as increase in Bax level at 30 uM after 24 to 48 hrs by Western blot analysis; assay type: functional, cell-based
How it was run: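 A549 cells (1.5 × 10^5) were pre-incubated 24 h, then given 30 μM for 24 or 48 h. Whole-cell lysates were run on 15% SDS-PAGE, transferred to PVDF and probed overnight at 4 °C for Bax, Bcl-2 and β-actin. The Bcl-2 band was quantified by densitometry relative to untreated cells, n = 3.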

[6] = test system: HL-60; assay: Cell cycle arrest in human HL60 cells assessed as accumulation at S phase at 30 uM after 24 hrs by flow cytometry (reference value: 42.6%); assay type: functional
How it was run: (§2)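 Cells seeded at 1 × 10^5 per sample for HL60 and 1.5 × 10^5 for A549, then exposed to 30 μM for 0, 24 or 48 h. After a PBS wash, DNA was stained with Nim-DAPI for 10 min at room temperature. Phase distribution was read by flow cytometry, with the sub-G1 (fragmented DNA) fraction taken as the apoptosis index. Values are means of three experiments.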

[7] = test system: HL-60; assay: Cell cycle arrest in human HL60 cells assessed as accumulation at sub-G1 phase at 30 uM after 48 hrs by flow cytometry (reference value: 3.0%); assay type: functional; how it was run: as §2
[8] = test system: HL-60; assay: Induction of apoptosis in human HL60 cells assessed as viable cells at 30 uM after 24 hrs by AnnexinV/propidium iodide staining (Rvb =85.6%); assay type: functional; details: HL-60, 24 h, read-out: Activity
[9] = test system: A549; assay: Cell cycle arrest in human A549 cells assessed as accumulation at S phase at 30 uM after 24 hrs by flow cytometry (reference value: 27.7%); assay type: functional; how it was run: as §2
[10] = test system: HL-60; assay: Cell cycle arrest in human HL60 cells assessed as accumulation at S phase at 30 uM after 48 hrs by flow cytometry (reference value: 42.6%); assay type: functional; how it was run: as §2
[11] = test system: A549; assay: Cell cycle arrest in human A549 cells assessed as accumulation at G2/M phase at 30 uM after 48 hrs by flow cytometry (reference value: 4.9%); assay type: functional; how it was run: as §2
[12] = test system: HL-60; assay: Cell cycle arrest in human HL60 cells assessed as accumulation at Go/G1 phase at 30 uM after 24 hrs by flow cytometry (reference value: 51.4%); assay type: functional; how it was run: as §2
[13] = test system: HL-60; assay: Induction of mitochondrial signal transduction pathway-mediated apoptosis in human HL60 cells assessed as increase in cleaved caspase-3 level at 30 uM after 8 hrs by Western blot analysis; assay type: functional, cell-based
How it was run: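 HL60 cells (1 × 10^6) were pre-incubated 24 h, then given 30 μM for 8 or 24 h. Whole-cell lysates were run on 15% SDS-PAGE, transferred to PVDF and probed overnight at 4 °C for procaspase and cleaved caspase-3, with β-actin as loading control.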

[14] = test system: OVCAR-3; assay: Cytotoxicity in human OVCAR3 cells assessed as cell viability after 48 hrs by MTT assay; assay type: functional, cell-based; details: OVCAR-3, 48 h; how it was run: as §1
[15] = test system: HL-60; assay: Induction of apoptosis in human HL60 cells assessed as late apoptotic cells at 30 uM after 24 hrs by AnnexinV/propidium iodide staining (Rvb =3.3%); assay type: functional
[16] = test system: HL-60; assay: Induction of apoptosis in human HL60 cells assessed as necrotic cells at 30 uM after 24 hrs by AnnexinV/propidium iodide staining (Rvb =2.3%); assay type: functional
[17] = test system: A549; assay: Cell cycle arrest in human A549 cells assessed as accumulation at S phase at 30 uM after 48 hrs by flow cytometry (reference value: 27.7%); assay type: functional; how it was run: as §2
[18] = test system: A549; assay: Cytotoxicity in human A549 cells assessed as cell viability after 48 hrs by MTT assay; assay type: functional, cell-based; details: A549, 48 h; how it was run: as §1
[19] = test system: DU-145; assay: Cytotoxicity in human DU145 cells assessed as cell viability after 48 hrs by MTT assay; assay type: functional, cell-based; details: DU-145, 48 h; how it was run: as §1
[20] = test system: PANC-1; assay: Cytotoxicity in human PANC1 cells assessed as cell viability after 48 hrs by MTT assay; assay type: functional, cell-based; details: PANC-1, 48 h; how it was run: as §1
[21] = test system: HL-60; assay: Induction of apoptosis in human HL60 cells assessed as accumulation at Go/G1 phase at 30 uM after 48 hrs by flow cytometry (reference value: 51.4%); assay type: functional; how it was run: as §2
[22] = test system: A549; assay: Induction of apoptosis in human A549 cells assessed as viable cells at 30 uM after 48 hrs by AnnexinV/propidium iodide staining (Rvb =91.2%); assay type: functional; details: A549, 48 h, read-out: Activity
[23] = test system: A549; assay: Cell cycle arrest in human A549 cells assessed as accumulation at Go/G1 phase at 30 uM after 48 hrs by flow cytometry (reference value: 64.3%); assay type: functional; how it was run: as §2

C=C(CC[C@@H](CO)[C@H]1[C@H](O)C[C@@]2(C)C3=CC[C@@H](C(=C)C)[C@](C)(CCCO)C3=CC[C@]12C)C(C)C [PORICOTRIOL A]
IC50 [1]: 55.7 µM | IC50 [2]: 1.2 µM | IC50 [3]: 5.5 µM | viability at 30 µM [4]: 89.2% | Activity [5]: inactive | Activity [6]: 28.9% | Activity [7]: 38.7% | viability at 30 µM [8]: 34.8% | Activity [9]: 7.8% | Activity [10]: 30.5% | Activity [11]: 3.6% | Activity [12]: 62.3% | Activity [13]: Active | IC50 [14]: 2.2 µM | Activity [15]: 14% | Activity [16]: 3.2% | Activity [17]: 6% | IC50 [18]: 4.2 µM | IC50 [19]: 14.5 µM | IC50 [20]: 26.3 µM | Activity [21]: 58.6% | viability at 30 µM [22]: 49.3% | Activity [23]: 73%

Source: ChEMBL document CHEMBL1765085, “Cytotoxic and apoptosis-inducing activities of triterpene acids from Poria cocos” (J Nat Prod, 2011)
